Test results from ChEMBL document CHEMBL4825663 (J Med Chem, 2021).
≈ marks a conversion by molar mass, not a printed value.

Columns and labels:
[1] = Cmax in Sprague-Dawley rat at 20 mg/kg, po measured upto 24 hrs by LC-MS/MS analysis; assay type: ADME, organism-based; parameters: route oral, dose 20 mg/kg, time <=24; settings: in vivo
[2] = Tmax in Sprague-Dawley rat at 6 mg/kg, iv measured upto 24 hrs by LC-MS/MS analysis; assay type: ADME, organism-based; settings: in vivo
[3] = AUClast in Sprague-Dawley rat at 20 mg/kg, po measured upto 24 hrs by LC-MS/MS analysis; assay type: ADME, organism-based; parameters: route oral, dose 20 mg/kg, time <=24; settings: in vivo
[4] = AUClast in Sprague-Dawley rat at 20 mg/kg, po measured upto 24 hrs in presence of 10 mg/kg encequidar by LC-MS/MS analysis; assay type: ADME, organism-based; parameters: route oral, dose 20 mg/kg, time <=24; settings: in vivo
[5] = Oral bioavailability in Sprague-Dawley rat at 20 mg/kg measured upto 24 hrs in presence of 10 mg/kg encequidar by LC-MS/MS analysis; assay type: ADME, organism-based; settings: in vivo
[6] = Drug accumulation in Beagle dog plasma at 6 mg/kg, po administered once per week for 4 weeks in presence of 3 mg/kg encequidar by LC-MS/MS analysis; assay type: ADME, organism-based, Canis lupus familiaris; settings: in vivo, 672 h
[7] = Drug absorption in fed Sprague-Dawley rat at 20 mg/kg, po measured upto 24 hrs in presence of 10 mg/kg encequidar by LC-MS/MS analysis; assay type: ADME, organism-based; settings: in vivo
[8] = Drug distribution in Sprague-Dawley rat liver at 20 mg/kg, po measured upto 168 hrs in presence of 10 mg/kg encequidar by LC-MS/MS analysis; assay type: ADME, organism-based; settings: in vivo
[9] = Drug distribution in Sprague-Dawley rat intestine at 20 mg/kg, po measured upto 168 hrs in presence of 10 mg/kg encequidar by LC-MS/MS analysis; assay type: ADME, organism-based; settings: in vivo
[10] = Ratio of drug concentration in BALB/c mouse large intestine to plasma at 20 mg/kg, po measured upto 24 hrs in presence of 10 mg/kg encequidar by LC-MS/MS analysis; assay type: ADME, organism-based
[11] = Drug excretion in dog bile at 6 mg/kg, po in presence of 3 mg/kg encequidar; assay type: ADME, organism-based, Canis lupus familiaris; settings: in vivo
[12] = Toxicity in athymic nude mouse xenografted with human MDA-MB-231 cells assessed as reduction in body weight at 30 mg/kg, po administered every other day for 4 doses in presence of 12 mg/kg encequidar and monitored for 70 to 82 days; assay type: organism-based; parameters: scale not given: the % may be the effect or the level left; settings: in vivo, time 70-82 day
Procedure, shortened: (§1)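 Female athymic NCr-nu mice (n = 10/group) bearing subcutaneous MDA-MB-231 xenografts were treated from day 8. […] Individual body weights were monitored for 82 days after implantation.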

[13] = Toxicity in athymic nude mouse xenografted with human MDA-MB-231 cells assessed as reduction in body weight at 40 mg/kg, po administered every other day for 4 doses in presence of 16 mg/kg encequidar and monitored for 70 to 82 days; assay type: organism-based; parameters: scale not given: the % may be the effect or the level left; settings: in vivo, time 70-82 day; procedure, shortened: as §1
[14] = Toxicity in athymic nude mouse xenografted with human MDA-MB-231 cells assessed as reduction in body weight at 20 mg/kg, po administered every other day for 4 doses in presence of 8 mg/kg encequidar and monitored for 70 to 82 days; assay type: organism-based; settings: in vivo, time 70-82 day; procedure, shortened: as §1
[15] = Toxicity in athymic nude mouse xenografted with human NCI-H460 cells assessed as mortality at 30 to 50 mg/kg, po administered every other day for 4 doses in presence of 12 to 20 mg/kg encequidar and monitored for 48 days; assay type: organism-based; settings: in vivo, 1152 h, dose 30-50 mg/kg, time 48 day
[16] = Toxicity in athymic nude mouse xenografted with human NCI-H460 cells assessed as reduction in body weight at 30 to 50 mg/kg, po administered every other day for 4 doses in presence of 12 to 20 mg/kg encequidar and monitored for 48 days; assay type: organism-based; settings: in vivo, 1152 h, dose 30-50 mg/kg, time 48 day
[17] = in vivo; settings: Sprague-Dawley, rat, po, 20 mg/kg
[18] = target: ATP-binding cassette sub-family C member 3 (Homo sapiens, UniProt O15438); assay: Inhibition of […]-stimulated MRP3 ATPase activity (unknown origin) in presence of GSH
[19] = target: ATP-dependent translocase ABCB1 (Homo sapiens, UniProt P08183); assay: Inhibition of paclitaxel stimulated- P-gp ATPase activity (unknown origin)
[20] = Aqueous solubility of compound at pH 3.8; assay type: physicochemical; settings: aqueous solution
[21] = Apparent permeability from apical to basolateral side in MDCK-II cells after 120 mins by LC-MS/MS analysis; assay type: ADME, cell-based, Canis lupus familiaris; settings: dog
[22] = AUClast in Sprague-Dawley rat at 10 mg/kg, po measured upto 48 hrs by LC-MS/MS analysis; assay type: ADME, organism-based; parameters: route oral, dose 10 mg/kg, time <=48; settings: in vivo
Procedure, shortened: (§2)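 Single dose in male Sprague-Dawley rats and male Beagle dogs (n = 3 per species), given 3 mg/kg IV or 10 mg/kg PO. Plasma was sampled to derive Cmax, Tmax, T1/2 and AUClast by each route. Oral bioavailability (F) was calculated from the PO and IV AUClast.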

[23] = AUClast in Beagle dog at 3 mg/kg, iv measured upto 48 hrs by LC-MS/MS analysis; assay type: ADME, organism-based, Canis lupus familiaris; parameters: route intravenous, dose 3 mg/kg, time <=48; settings: in vivo; procedure, shortened: as §2
[24] = target: Cytochrome P450 3A5 (Homo sapiens, UniProt P20815); assay: Drug metabolism assessed as human CYP3A5-mediated metabolism; assay type: ADME; settings: recombinant enzyme
[25] = Toxicity in Sprague-Dawley rat at 200 mg/kg, po administered as repeated dose and measured upto 13 weeks; assay type: organism-based; settings: in vivo, 2184 h
[26] = Toxicity in Sprague-Dawley rat assessed as enlargement of mesenteric lymph nodes at >= 50 mg/kg, po and measured after 4 to 13 weeks; assay type: organism-based, Mesenteric lymph node; settings: in vivo, time 4-13 weeks
[27] = Toxicity in Beagle dog assessed as increase in total leukocyte and eosinophil counts at >= 100 mg/kg, po and measured after 13 weeks; assay type: organism-based, Canis lupus familiaris; settings: in vivo, 2184 h
[28] = Toxicity in Beagle dog assessed as enlargement of lymph nodes at >= 100 mg/kg, po and measured after 13 weeks; assay type: organism-based, Canis lupus familiaris; settings: in vivo, 2184 h
[29] = Drug distribution in Sprague-Dawley rat spinal cord; assay type: ADME, tissue-based; settings: in vivo
[30] = Drug distribution in Sprague-Dawley rat liver; assay type: ADME, tissue-based; settings: in vivo
[31] = Drug distribution in Beagle dog spinal cord; assay type: ADME, tissue-based, Canis lupus familiaris; settings: in vivo
[32] = Cmax in Sprague-Dawley rat at 10 mg/kg, po measured upto 48 hrs by LC-MS/MS analysis; settings: in vivo

Chain of ATP-dependent translocase ABCB1 (P08183 whole entry): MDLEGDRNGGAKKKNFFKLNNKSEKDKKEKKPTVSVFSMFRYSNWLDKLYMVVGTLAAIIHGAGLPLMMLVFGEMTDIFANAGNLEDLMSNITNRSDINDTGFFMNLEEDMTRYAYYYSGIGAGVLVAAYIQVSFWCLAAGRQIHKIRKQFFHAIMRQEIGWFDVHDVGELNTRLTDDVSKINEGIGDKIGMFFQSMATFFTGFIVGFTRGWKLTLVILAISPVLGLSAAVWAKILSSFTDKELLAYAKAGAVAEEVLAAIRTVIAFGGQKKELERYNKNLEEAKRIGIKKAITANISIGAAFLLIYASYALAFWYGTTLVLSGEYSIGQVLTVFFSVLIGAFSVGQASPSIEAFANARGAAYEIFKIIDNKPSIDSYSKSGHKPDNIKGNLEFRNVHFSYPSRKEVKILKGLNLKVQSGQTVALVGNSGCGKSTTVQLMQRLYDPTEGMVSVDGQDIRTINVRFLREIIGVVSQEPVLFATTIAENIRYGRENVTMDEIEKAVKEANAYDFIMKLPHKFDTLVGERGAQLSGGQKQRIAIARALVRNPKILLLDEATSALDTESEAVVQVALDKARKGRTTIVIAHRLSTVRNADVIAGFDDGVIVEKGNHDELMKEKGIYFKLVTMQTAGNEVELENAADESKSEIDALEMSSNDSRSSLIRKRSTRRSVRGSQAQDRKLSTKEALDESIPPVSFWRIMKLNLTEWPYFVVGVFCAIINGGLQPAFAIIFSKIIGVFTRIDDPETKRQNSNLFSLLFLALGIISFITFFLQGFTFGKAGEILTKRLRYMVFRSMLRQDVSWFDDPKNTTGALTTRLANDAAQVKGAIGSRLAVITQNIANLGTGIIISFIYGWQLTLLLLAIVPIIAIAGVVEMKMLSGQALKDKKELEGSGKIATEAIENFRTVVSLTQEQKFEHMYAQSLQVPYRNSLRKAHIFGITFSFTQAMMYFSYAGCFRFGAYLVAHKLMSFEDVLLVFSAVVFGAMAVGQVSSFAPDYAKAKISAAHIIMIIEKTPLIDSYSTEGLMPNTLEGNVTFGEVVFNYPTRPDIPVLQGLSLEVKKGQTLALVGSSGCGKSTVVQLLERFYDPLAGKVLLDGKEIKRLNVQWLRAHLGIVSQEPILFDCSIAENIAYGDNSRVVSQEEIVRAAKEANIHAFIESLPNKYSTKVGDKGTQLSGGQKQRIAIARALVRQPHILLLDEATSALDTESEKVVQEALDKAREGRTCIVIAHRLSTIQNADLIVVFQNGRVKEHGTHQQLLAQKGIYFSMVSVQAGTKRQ
Chain of ATP-binding cassette sub-family C member 3 (O15438 whole entry): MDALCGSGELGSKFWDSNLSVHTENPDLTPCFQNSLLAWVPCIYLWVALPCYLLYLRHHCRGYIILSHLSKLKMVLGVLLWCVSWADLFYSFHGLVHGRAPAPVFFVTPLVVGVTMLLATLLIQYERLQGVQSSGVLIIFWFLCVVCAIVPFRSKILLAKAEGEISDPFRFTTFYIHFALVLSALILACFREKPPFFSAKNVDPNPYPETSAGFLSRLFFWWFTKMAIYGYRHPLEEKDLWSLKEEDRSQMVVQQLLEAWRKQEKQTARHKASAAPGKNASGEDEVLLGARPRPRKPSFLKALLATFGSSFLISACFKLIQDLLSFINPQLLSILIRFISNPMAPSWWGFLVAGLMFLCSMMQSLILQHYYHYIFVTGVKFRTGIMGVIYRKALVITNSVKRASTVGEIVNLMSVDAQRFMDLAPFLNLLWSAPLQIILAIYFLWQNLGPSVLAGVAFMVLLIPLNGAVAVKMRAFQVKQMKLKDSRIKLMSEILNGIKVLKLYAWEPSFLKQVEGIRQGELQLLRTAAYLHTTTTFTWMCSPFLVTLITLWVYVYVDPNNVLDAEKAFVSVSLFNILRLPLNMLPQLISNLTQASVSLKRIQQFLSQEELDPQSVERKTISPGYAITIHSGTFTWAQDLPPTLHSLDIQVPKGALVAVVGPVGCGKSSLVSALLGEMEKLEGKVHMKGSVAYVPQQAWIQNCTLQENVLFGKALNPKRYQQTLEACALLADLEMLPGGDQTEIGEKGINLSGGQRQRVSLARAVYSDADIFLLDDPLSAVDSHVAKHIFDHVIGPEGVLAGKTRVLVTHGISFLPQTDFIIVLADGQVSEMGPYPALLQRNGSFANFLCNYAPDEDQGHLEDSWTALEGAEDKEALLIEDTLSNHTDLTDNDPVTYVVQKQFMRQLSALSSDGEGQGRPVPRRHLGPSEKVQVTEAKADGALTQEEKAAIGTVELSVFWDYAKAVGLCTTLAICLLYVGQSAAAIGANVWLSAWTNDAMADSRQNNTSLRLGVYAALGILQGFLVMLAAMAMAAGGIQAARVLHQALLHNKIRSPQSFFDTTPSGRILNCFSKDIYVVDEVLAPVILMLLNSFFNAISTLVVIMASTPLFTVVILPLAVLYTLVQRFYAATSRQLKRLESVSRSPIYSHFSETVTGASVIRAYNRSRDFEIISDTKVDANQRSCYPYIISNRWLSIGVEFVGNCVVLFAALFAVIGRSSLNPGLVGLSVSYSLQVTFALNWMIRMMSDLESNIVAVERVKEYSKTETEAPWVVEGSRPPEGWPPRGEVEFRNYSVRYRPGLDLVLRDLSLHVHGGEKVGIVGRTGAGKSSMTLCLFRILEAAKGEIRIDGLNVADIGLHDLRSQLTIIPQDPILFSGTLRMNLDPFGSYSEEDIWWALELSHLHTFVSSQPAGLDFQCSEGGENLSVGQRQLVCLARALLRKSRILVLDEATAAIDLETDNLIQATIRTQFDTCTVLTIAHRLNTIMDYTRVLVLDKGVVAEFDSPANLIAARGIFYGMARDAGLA
Chain of Cytochrome P450 3A5 (P20815 whole entry): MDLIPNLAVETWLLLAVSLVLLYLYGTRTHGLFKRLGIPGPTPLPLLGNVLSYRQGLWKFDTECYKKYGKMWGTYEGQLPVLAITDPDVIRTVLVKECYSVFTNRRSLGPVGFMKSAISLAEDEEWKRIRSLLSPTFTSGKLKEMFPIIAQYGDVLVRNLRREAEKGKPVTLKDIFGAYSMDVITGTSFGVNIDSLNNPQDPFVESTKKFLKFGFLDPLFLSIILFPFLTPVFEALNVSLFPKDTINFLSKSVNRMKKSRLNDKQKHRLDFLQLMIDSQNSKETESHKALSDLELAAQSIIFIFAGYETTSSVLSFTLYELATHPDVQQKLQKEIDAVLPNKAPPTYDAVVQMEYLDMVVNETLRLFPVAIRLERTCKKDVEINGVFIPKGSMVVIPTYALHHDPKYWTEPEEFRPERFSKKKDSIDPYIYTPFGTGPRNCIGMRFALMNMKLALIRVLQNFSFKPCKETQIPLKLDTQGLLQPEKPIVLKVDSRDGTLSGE

## CC(=O)O[C@H]1C(=O)[C@@]2(C)[C@H]([C@H](OC(=O)c3ccccc3)[C@]3(O)C[C@H](OC(=O)[C@H](O)[C@@H](NC(=O)c4ccccc4)c4ccccc4)C(C)=C1C3(C)C)[C@]1(OC(C)=O)CO[C@@H]1C[C@@H]2O [PACLITAXEL]
[1]
  Cmax: 127 ng/mL
[2]
  Tmax: 4.8 min
[3]
  AUC(0-t) at 24 h: 308 ng·h/mL
[4]
  AUC(0-t) at 24 h: 3760 ng·h/mL
[5]
  bioavailability: 41.3%
[6]
  Drug uptake: Not Active
[7]
  Drug absorption: Not Active
[8]
  Drug uptake: Active
[9]
  Drug uptake: Active
[10]
  Kp at 24 h: > 1
[11]
  Drug excretion: Metabolite_Detected
[12]
  Activity: 5%
[13]
  Activity: 5%
[14]
  Activity: Non-Toxic
[15]
  Activity: Non-Toxic
[16]
  Activity: Toxic
[17]
  half-life at 24 h: 6.8 h

## COc1cc2c(cc1OC)CN(CCc1ccc(-n3nnc(-c4cc(OC)c(OC)cc4NC(=O)c4cc(=O)c5ccccc5o4)n3)cc1)CC2
[18]
  IC50: > 100000 nM
[19]
  IC50: 0.6 nM
[20]
  solubility: 0.219 µg/mL (≈ 0.318 µM)
[21]
  Papp A→B at 2 h: 0.002 ×10⁻⁶ cm/s
[22]
  AUC(0-t) at 48 h: 129 ng·h/mL
[23]
  AUC(0-t) at 48 h: 1920 ng·h/mL
[24]
  Drug metabolism: Metabolite_Detected
[25]
  Activity: Non-Toxic
[26]
  Activity: Toxic
[27]
  Activity: Toxic
[28]
  Activity: Toxic
[29]
  Drug uptake: Not Active
[30]
  Drug uptake: Active
[31]
  Drug uptake: Not Active
[32]
  Cmax: 7.1 ng/mL
